{"data": "Results of several laboratories", "observed": "cell growth or viability", "note": "Compare with care: the assays were run in different laboratories. pEC50, pIC50: −log10 of the molar value."}
{"SMILES": "Cc1n[nH]c2ccc3nc(-c4ccc(C(=O)NCCN(C)C)cc4F)c4c(c3c12)CCCCC4", "cell line": "Kasumi 1", "conditions": "72 h", "endpoint": "GI50", "result": "397 nM"}
{"SMILES": "Cc1nc(Nc2ncc(C(=O)Nc3c(C)cccc3Cl)s2)cc(N2CC[C@H](O)C2)n1", "cell line": "Toledo", "test": "ATP luminescence", "conditions": "10 µM, 72 h", "endpoint": "inhibition", "result": "50%"}
{"SMILES": "C[C@H](Nc1ccc2c(c1)OCCn1cc(N3C(=O)OC[C@H]3C(F)F)nc1-2)C(N)=O", "cell line": "HGC-27", "test": "ATP luminescence", "conditions": "5 days", "endpoint": "pEC50", "result": 6.92}
{"SMILES": "NNc1nc2c(Cl)cc(Cl)cc2c(=O)n1-c1ccc(F)cc1", "cell line": "SW480", "test": "MTT", "conditions": "48 h", "endpoint": "pIC50", "result": 4.28}
{"SMILES": "C=C1CC[C@@H]2[C@](C)(CO)[C@H](O)CC[C@@]2(C)[C@@H]1C/C=C1/C(=O)OC[C@H]1O", "cell line": "SW480", "test": "MTT", "conditions": "72 h", "endpoint": "pIC50", "result": 5.38}
{"SMILES": "Cc1n[nH]c2ccc3nc(-c4ccc(C(=O)NCCN(C)C)cc4)c4c(c3c12)CCCC4", "cell line": "Kasumi 1", "conditions": "72 h", "endpoint": "GI50", "result": "148 nM"}
{"SMILES": "COc1cccc2c1C(=O)c1c(O)c3c(c(O)c1C2=O)C[C@@](O)(C(=O)CO)C[C@@H]3O[C@H]1C[C@H](N)[C@H](O)[C@H](C)O1", "cell line": "SW480", "test": "MTT", "conditions": "72 h", "endpoint": "pIC50", "result": 7.05}
{"SMILES": "CCN(CC)c1ccc(C=NNC(=O)CSc2nc3ccccc3c(=O)n2Cc2ccc(S(N)(=O)=O)cc2)c(O)c1", "cell line": "NCI/ADR-RES", "test": "SRB", "endpoint": "GI50", "result": "> 100000 nM"}
{"SMILES": "Cc1nc(NC(=O)N2CCC[C@H]2C(N)=O)sc1-c1ccnc(C(C)(C)C(F)(F)F)c1", "cell line": "HGC-27", "test": "ATP luminescence", "conditions": "5 days", "endpoint": "pEC50", "result": 4.70}
